Variants at the floor of the assay were thinned out.
B1: tRNA (parent)
chain: GUUCCGUUGGCGUAAUGGUAACGCGUCUCCCUCCUAAGGAGAAGACUGCGGGUUCGAGUCCCGUACGGAACG

Variants of: B1
Assay: yeast fitness relative to wild type (ratio to wild type); higher = fitter; tRNA-Arg(CCU), competitive growth, 37 C, YPD
Procedure, shortened: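 Gene amplicons from the start population and from each of six end populations were read by 100-nucleotide paired-end sequencing. Those end populations came from pooled Saccharomyces cerevisiae strains carrying tRNA-Arg(CCU) gene variants at the native locus, competed in YPD at 37°C for 24 hours. Fitness relative to wild type was worked out from changes in genotype frequencies. Genotypes needed ≥ 100 starting reads, and estimates < 0.5 were set to 0.5.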
In the case of G23C C24G C34G U64A, the yeast fitness is reported as ≤ 0.5. G23C C31A C49A showed a yeast fitness of 0.758. Work on C24A A36C A40G yielded a yeast fitness of 0.789. For C24A G63A U64A, the yeast fitness was ≤ 0.5. For C24A C29U A36U C55U, the yeast fitness was ≤ 0.5. With G23C C27G C31U the yeast fitness was ≤ 0.5. For C24A C29U, the yeast fitness was 0.643. With G23C C31G G44C U47A C66U A69C the yeast fitness was ≤ 0.5. In the case of G23U A42C, the yeast fitness is reported as 0.74. G23C U26C C46G showed a yeast fitness of 0.57. C24A C27U showed a yeast fitness of 0.702. Work on C24A C27G yielded a yeast fitness of 0.571. In the case of G23C C24G C34G, the yeast fitness is reported as ≤ 0.5. With C24A U28C A57U the yeast fitness was ≤ 0.5. In the case of C24A C30U C34A A45G A57U C62U, the yeast fitness is reported as ≤ 0.5. G23U A40G showed a yeast fitness of 0.682. With C24A C27U C29G G44C U59C G67A the yeast fitness was ≤ 0.5. In the case of G23C C24G G50A A57G, the yeast fitness is reported as ≤ 0.5. With G23C C30U C34U G67C the yeast fitness was ≤ 0.5. With G23C U26C C27U C46U A69C the yeast fitness was ≤ 0.5. Work on C24A C62G A70U yielded a yeast fitness of 0.562. With C24A G58A the yeast fitness was 0.859. With G23U A57G the yeast fitness was 0.665. In the case of G23C C30G C62U, the yeast fitness is reported as ≤ 0.5. With C24A A45G C66U the yeast fitness was ≤ 0.5. Variant C24A G56C has a yeast fitness of 0.626. For G23C C29G A43U G50A G68U, the yeast fitness was ≤ 0.5. In the case of C24A C31G G51C C55U G58C, the yeast fitness is reported as ≤ 0.5. For C24A C27U U54C U59C G68U, the yeast fitness was ≤ 0.5. In the case of G23C C61A, the yeast fitness is reported as ≤ 0.5. Variant G23C C61G has a yeast fitness of 0.587. G23C C61U gave a yeast fitness of 0.703. C24A C27U U28G showed a yeast fitness of 0.511. With G23C C34A A36C A37C A40C G67U the yeast fitness was ≤ 0.5. In the case of G23C U32A A69C, the yeast fitness is reported as ≤ 0.5. In the case of C24A C27A U28A C49U C55A, the yeast fitness is reported as ≤ 0.5. With C24A A40G C61U the yeast fitness was ≤ 0.5. For C24A C27A U28A A70U, the yeast fitness was ≤ 0.5. For C24A A43U G52A, the yeast fitness was ≤ 0.5. C24A C29G A45G C62A A69C showed a yeast fitness of 0.52. Variant C24A C30U C62U has a yeast fitness of 0.511. For C24A U32C C61G, the yeast fitness was ≤ 0.5. Work on C24A C46G U59C C62G yielded a yeast fitness of 0.617. With C24A C46G U59C C62U the yeast fitness was ≤ 0.5. With C24A A37G A57C the yeast fitness was ≤ 0.5. Variant C24A A40G C49A C61G has a yeast fitness of 0.53. G23C C66U gave a yeast fitness of 0.723. In the case of C24A A36G A37G A69C, the yeast fitness is reported as ≤ 0.5. With C24A A36G A37G A69U the yeast fitness was ≤ 0.5. In the case of G23C C49U C62A C66A, the yeast fitness is reported as ≤ 0.5. In the case of C24A A36U C61U G67U, the yeast fitness is reported as 0.608. G23C C24G G50A showed a yeast fitness of 0.585. For G23C C30A C46A, the yeast fitness was ≤ 0.5. Work on G23C C62U yielded a yeast fitness of 0.743. For G23C C62A, the yeast fitness was 0.541. G23C C30A showed a yeast fitness of 0.6. In the case of C24A C31U A42C U47C, the yeast fitness is reported as ≤ 0.5. With G23C C46U the yeast fitness was 0.568. For G23U C30A C55G A57C C62G G68C, the yeast fitness was ≤ 0.5. For C24A C27U C61A, the yeast fitness was ≤ 0.5. With C24A C49A G56C G68C the yeast fitness was ≤ 0.5. For C24A C31A C55A, the yeast fitness was ≤ 0.5. With C24A C29G U35G A36C the yeast fitness was ≤ 0.5. For C24A C31U G56C, the yeast fitness was ≤ 0.5. In the case of G23C C30U C46U, the yeast fitness is reported as ≤ 0.5. In the case of G23C C29U C49A, the yeast fitness is reported as ≤ 0.5. For C24A A42G G48C, the yeast fitness was ≤ 0.5. G23U A45G showed a yeast fitness of 0.579. In the case of C24A A36G A43G A57G, the yeast fitness is reported as ≤ 0.5. G23C C27U gave a yeast fitness of 0.726. C24A C27G C29G gave a yeast fitness of 0.639. For G23C C27G C31A A45U G67A, the yeast fitness was ≤ 0.5. In the case of C24A A43G A65C, the yeast fitness is reported as ≤ 0.5. In the case of G23U U28G G50A, the yeast fitness is reported as ≤ 0.5. For C24A C27U C29G G44C G68C, the yeast fitness was ≤ 0.5. For C24A A57C C61G, the yeast fitness was ≤ 0.5. In the case of G23C G44C C49U, the yeast fitness is reported as ≤ 0.5. With G23C C55G A69U the yeast fitness was ≤ 0.5. C24A C29G A43C C60U gave a yeast fitness of 0.648. In the case of G23C C29A G38A A57G, the yeast fitness is reported as ≤ 0.5. In the case of C24A C29U A37U C60A C66U, the yeast fitness is reported as ≤ 0.5. With C24A U26A A43U C55A C66U the yeast fitness was ≤ 0.5. In the case of G23U C24G C27U C62G C66G, the yeast fitness is reported as ≤ 0.5. With C24A C34U A40C G68C the yeast fitness was ≤ 0.5.
